Bioassay records from PubChem.
Shown are actives, neighbours in structure and some others; about 3.5% of the full set was active somewhere.
MrgX1 allo act: allosterically activates human MrgX1 receptor signaling. Q96LB2. MrgX1-HEK293, Fluo-4 calcium flux, FDSS; stronger effect = higher value. B-score at 10 µM. actives 0.63% (n = 310,000);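 active = plate-corrected calcium response at least 3 library SD above typical, normal starting fluorescence, not activating the receptor alone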;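 also: compound read alongside a low EC10 to EC30 dose of BAM8-22 agonist; peak minus trough fluorescence over baseline measured at the second addition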
Target sequence (Q96LB2 whole entry, looked up): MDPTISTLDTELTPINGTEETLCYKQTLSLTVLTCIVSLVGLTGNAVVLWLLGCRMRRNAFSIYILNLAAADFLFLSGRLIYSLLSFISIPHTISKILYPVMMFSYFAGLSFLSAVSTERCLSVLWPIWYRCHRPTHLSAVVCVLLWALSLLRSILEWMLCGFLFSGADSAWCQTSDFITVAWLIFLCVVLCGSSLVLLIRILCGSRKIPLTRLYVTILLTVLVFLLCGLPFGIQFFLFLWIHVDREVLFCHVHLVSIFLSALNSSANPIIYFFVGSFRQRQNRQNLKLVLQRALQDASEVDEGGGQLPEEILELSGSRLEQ
RGS4 pot: RGS4 potentiation or activation | AID 463111 | HEK293 M3R/inducible RGS4, carbachol calcium flux Fluo4; stronger effect = lower value | B-score at 10 µM | actives 0.92% (n = 310,000);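 active = B-score of the integrated calcium signal more than 4 SD below the library mean, with starting fluorescence not abnormally high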;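 also: negative B-score means reduced calcium response which marks RGS4 activation or potentiation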
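Test system: HEK293 cells with stable M3R and inducible RGS4; also added: carbachol at ECmax as muscarinic agonist stimulus; schedule: dye loading 30 min 37 °C, buffer rest 30 min RT; technique: kinetic calcium fluorescence imaging with Fluo4-AM dye, 2 µM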
MrgX1 antagonist: blocks BAM8-22 activation of human MrgX1 receptor | MRGX1-HEK293 calcium flux, Fluo-4, BAM8-22 antagonism; stronger effect = lower value | AID 588676 | Q96LB2 | actives 1.3% (n = 310,000) | B-score at 10 µM;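 active = calcium-response B-score plate-corrected more than 3 library SD below zero, starting fluorescence within 5 deviations, no agonist response on first addition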;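 also: peak minus trough fluorescence over baseline after final BAM8-22 challenge near maximal dose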
MrgX1 ag: activates human MrgX1 receptor signaling; Q96LB2; MrgX1-HEK293 cells, Fluo-4 calcium fluorescence, agonist mode; stronger effect = higher value; B-score at 10 µM; actives 0.44% (n = 310,000);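 active = calcium response B-score plate-corrected fluorescence ratio at least 3 library SD, with starting fluorescence B-score inside 5 SD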
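Test system: HEK293 cells stably expressing human MrgX1 receptor; Input: fifteen thousand cells per well; Dosing: compound delivered in addition one of three; Schedule: overnight seeding, then 1 h dark dye loading; Technique: Fluo-4 NW calcium fluorescence; Measure: B-scored fluorescence response ratio; Controls: positive and negative controls per plate.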
RGS4 block: human RGS4 inhibition | P49798 | actives 0.45% (n = 310,000) | B-score at 10 µM | HEK293 M3R/RGS4 inducible, Fluo-4 calcium flux; stronger effect = higher value; triggered by carbachol at its EC20 | AID 463165;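 active = B-score, a plate-corrected calcium signal, over three deviations above library mean, with baseline fluorescence within five deviations of library mean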;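 also: RGS4 expression induced by doxycycline in cells with stable M3 receptor; B-score is computed from the integrated fluorescence ratio over baseline after carbachol; higher B-score means a larger calcium signal and so more RGS4 inhibition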
Target sequence (P49798 whole entry, looked up): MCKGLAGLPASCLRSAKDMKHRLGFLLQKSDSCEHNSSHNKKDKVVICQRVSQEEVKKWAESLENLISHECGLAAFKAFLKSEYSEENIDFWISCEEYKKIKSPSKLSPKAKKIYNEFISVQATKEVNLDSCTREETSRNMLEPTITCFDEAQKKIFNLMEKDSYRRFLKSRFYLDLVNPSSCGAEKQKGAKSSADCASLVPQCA
MrgX1 ant reconf: confirmation of human MrgX1 receptor antagonists | shares compounds with MrgX1 antagonist | MrgX1-HEK293, BAM8-22 calcium flux, Fluo-4; stronger effect = lower value | remaining BAM8-22 calcium response % of control (stronger effect = lower value), % at 10 µM | actives 19% (n = 2,300) | AID 602420;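 active = remaining agonist calcium response no higher than 100% minus 3 SD of agonist-only control wells, with starting fluorescence near control levels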;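 also: agonist BAM8-22 given at a near maximal EC90 to ECmax level; peak minus minimum fluorescence divided by baseline after agonist addition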
HEK293 Ca flux: MrgX1 antagonist counter-screen hit in parental HEK293 cells | shares compounds with MrgX1 antagonist | Fluo-4 calcium fluorescence, FDSS | fluorescence ratio F(max-min)/F0 at 10 µM | actives 2% (n = 4,000) | AID 624111;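 active = duplicate-averaged calcium fluorescence ratio at least three times the standard deviation of buffer wells, a nonspecific response in parental cells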
HEK293 Ca counter: counter-screen for MrgX1 allosteric activators: effect in parental HEK293 cells; shares compounds with MrgX1 antagonist; fluorescence ratio F(max-min)/F0 at 10 µM; parental HEK293 calcium flux, Fluo-4 fluorescence ratio; stronger effect = higher value; actives 0.4% (n = 4,000);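 active = calcium fluorescence ratio, averaged over duplicates, at least 3 SD of the buffer-well ratio, meaning a nonspecific response in receptor-free cells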;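 also: untransfected parental HEK293 lacking MrgX1 used as counterscreen for MrgX1 allosteric activators; fluorescence change taken during the second addition on a kinetic imager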
HEK293 Ca cntr2: MrgX1 activator counter-screen hit in parental HEK293 cells; shares compounds with MrgX1 antagonist; Fluo-4 calcium fluorescence (FDSS); stronger effect = higher value; fluorescence ratio F(max-min)/F0 at 10 µM; actives 8.7% (n = 4,000);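 active = calcium fluorescence ratio at least three times the spread of buffer wells, meaning a non-specific response in parental cells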
Active calls of the source: *; i = inactive; / = no result shown.

SMILES	MrgX1 allo act	RGS4 pot	MrgX1 antagonist	MrgX1 ag	RGS4 block	MrgX1 ant reconf	HEK293 Ca flux	HEK293 Ca counter	HEK293 Ca cntr2
Cc1cc(NC(=O)CCCC(=O)O)nc(C)n1	i	i	-6.4*	i	i	i	i	i	i
Cc1ccc(N2C(=O)c3ccccc3C2C(=O)c2ccc(O)cc2O)cc1 (stereo not drawn)	i	i	i	i	i	/	/	/	/
CNc1ccccc1C(=O)OC(C)C(=O)Nc1ccc(Cl)cn1 (stereo not drawn)	i	i	i	i	i	/	/	/	/
Cc1nc2nc(-c3ccco3)[nH]n2c(=O)c1C	i	i	-12*	i	i	i	i	i	i
CC1(C)CC(=O)N(CC(=O)O)c2ccccc2S1	i	i	-4.5*	i	i	i	i	i	i
c1ccc(Nc2ccccc2Nc2ccccn2)nc1	i	i	-4.7*	i	i	78%*	i	i	i
Cc1ccccc1C(=O)Oc1ccc(Br)cc1C(=S)N1CCCC1	i	i	-9.4*	i	i	i	i	i	i
COC(=O)c1ccc(NC(=O)C2C3C=CC(O3)C2C(=O)O)cc1 (stereo not drawn)	i	i	-8.7*	i	i	i	i	i	i
NNC(=O)C1=NOC(CNc2ncc(C(F)(F)F)cc2Cl)C1 (stereo not drawn)	i	i	i	i	i	/	/	/	/
c1cc2c3c(cccc3c1)C(N1CCOCC1)=N2	i	i	i	i	i	/	/	/	/
CN(C(=O)c1ccc2c(c1)OCO2)C1(C)CCS(=O)(=O)C1 (stereo not drawn)	i	i	i	i	i	/	/	/	/
CC1CCCN(C(=O)Cn2nnc(-c3ccc([N+](=O)[O-])cc3)n2)C1 (stereo not drawn)	i	i	i	i	i	/	/	/	/
COc1ccc(CC(=O)Nc2ccc(S(=O)(=O)Nc3cc(C)on3)cc2)cc1OC	i	i	i	i	i	/	/	/	/
Cc1n[nH]c(=O)c2c(NC(=O)CSc3nnc(-c4ccncc4)n3C)oc(C)c12	i	i	-7.1*	i	i	i	i	i	i
Cc1ccc(-c2cc(C(=O)Nc3ccc(S(=O)(=O)Nc4ncccn4)cc3)c3ccccc3n2)cc1	i	i	-5.7*	i	i	i	i	i	i
CC(C)Sc1nc2c(c(=O)n1C)SC(C)C2 (stereo not drawn)	i	i	-6.9*	i	i	i	i	i	i
COc1ccc2c(c1)cc1n2CCN2CCCN=C12	i	i	i	i	i	/	/	/	/
Cc1ccc(C(=O)N/C(=C\c2cccs2)C(=O)N2CCOCC2)cc1C	i	i	i	i	i	/	/	/	/
COc1cc(NC(=O)CSCC(=O)Nc2cc(OC)cc(OC)c2)cc(OC)c1	i	i	i	i	i	/	/	/	/
COc1ccc(CCC(=O)Nc2ccc(Cl)c(S(=O)(=O)N3CCCC3)c2)cc1	i	i	-5.9*	i	i	78%*	i	i	i
Cc1cc(C=C2C(=O)c3ccccc3C2=O)c(C)n1-c1ccc(C(=O)O)cc1	i	i	i	i	i	/	/	/	/
O=C(c1ccc(Cl)c(S(=O)(=O)N2CCOCC2)c1)N1CCN(c2ccccc2)CC1	i	i	-4.6*	i	i	i	i	i	i
CCOC(=O)c1c(NC(=O)CN2CCOCC2)sc2c1CCCC2=O	i	i	i	i	i	/	/	/	/
O=C(COc1ccc(Cl)cc1Cl)Nc1ccc(CN2CCOCC2)cc1	i	i	i	i	i	/	/	/	/
Cc1nc(CNS(=O)(=O)c2ccccc2F)cs1	i	i	-4.6*	i	i	i	i	i	i
SMILES	MrgX1 allo act	RGS4 pot	MrgX1 antagonist	MrgX1 ag	RGS4 block	MrgX1 ant reconf	HEK293 Ca flux	HEK293 Ca counter	HEK293 Ca cntr2
CC(C)OCCCNc1ncnc2c1[nH]c1ccccc12	i	i	-8.4*	i	i	52%*	i	i	i
NC(=O)c1nsc(C(=O)N(c2cccc(F)c2)C(C(=O)NC2CCCC2)c2ccc(O)cc2)c1N (stereo not drawn)	i	i	i	i	i	/	/	/	/
CC(C)NC(=O)CC1Nc2c3ccccc3nc(=S)n2C1=O (stereo not drawn)	i	i	-5.3*	i	i	i	i	i	i
O=S(=O)(O)c1cc2oc(-c3ccccc3)nc2c2ccccc12	i	i	i	i	i	/	/	/	/
COc1ccc(N2CCN(c3ncnc4scc(-c5ccc(F)cc5)c34)CC2)cc1	i	i	i	i	i	/	/	/	/
CC1=C(C#N)CCC(=O)N1Cc1ccc(C)cc1	i	i	-7.7*	i	i	i	i	i	i
O=C(CCS(=O)(=O)c1ccccc1)Nc1cccc(-c2nc3ccccc3s2)c1	i	i	-6.2*	i	i	84%*	i	i	i
CCc1[nH]nc2c1C1(C(=O)N(Cc3ccccc3)c3ccccc31)C(C#N)=C(N)O2 (stereo not drawn)	i	i	i	i	i	/	/	/	/
CC(C)N(Cc1cn[nH]c1-c1ccc(-c2ccccc2)cc1)Cc1nccn1C	i	i	i	i	i	/	/	/	/
Cc1ccc2nc(/C(C#N)=C/c3ccccc3C(=O)O)[nH]c2c1	i	i	i	i	i	/	/	/	/
Cn1ccnc1SCC(=O)Nc1ccc(Br)cc1C(F)(F)F	i	i	-5.9*	i	i	i	i	i	i
O=C(CSc1ncn(-c2ccccc2)n1)Nc1ccc(Br)cn1	i	i	i	i	i	/	/	/	/
COCCNc1ccc(S(=O)(=O)N2CCCC2)cn1	i	i	-5*	i	i	i	i	i	i
Cc1cccc(COc2ccccc2C(=O)NC2CCC(O)CC2)c1 (stereo not drawn)	i	i	-10*	i	i	i	i	i	i
Cc1cc(C)c2oc(C(=O)Nc3nnc(C(C)C)s3)cc(=O)c2c1	i	i	i	i	i	/	/	/	/
CN(C(=O)CSc1nnc(-c2cccnc2)n1-c1ccccc1F)C1CCS(=O)(=O)C1 (stereo not drawn)	i	i	i	i	i	/	/	/	/
CCc1nnc2sc(-c3ccc(NC(=O)c4ccco4)cc3)nn12	i	i	-8.1*	i	i	i	i	i	i
COc1ccc2oc(-c3ccc(NC(=O)c4ccc(N5CCOCC5)c([N+](=O)[O-])c4)cc3)nc2c1	i	i	i	i	i	/	/	/	/
